Screens (PubChem BioAssay)
This is a sample that favours compounds with a hit; in the whole collection about 4.5% have one here.
OX1R antag-1 = OX1R (human) antagonism. OX1R-expressing cells, FRET antagonist read-out. inhibition, % at 6.6 µM. actives 1.8% (n = 330,000). AID 485270; in the data active = inhibition mostly above about 38%, no sharp cut-off; inactive = mostly below about 40%;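 also: 0% = agonist challenge alone and 100% = reference antagonist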
OX1R antag-2 = blocks the human orexin 1 receptor; AID 434989; O43613; CHO/OX1R cells, Fluo-8 calcium fluorescence, orexin A; actives 0.43% (n = 330,000); inhibition, % at 5 µM;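 active = inhibition above its plate's threshold, mean inhibition of all tested compounds on the plate plus 3 SD, cut at about 37% in these data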;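 also: 0% = orexin A challenge wells and 100% = SB-334867-A antagonist wells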
TAAR1 antag = antagonists of human TAAR1; Q96RJ0; CHO RD-HGA16 TAAR1, Fluo-8 calcium fluorescence, antagonist; inhibition, % at 3 µM; actives 1.5% (n = 360,000); AID 624466;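 active = inhibition above a per-plate cutoff, the mean inhibition of test compounds on that plate plus 3 SD, cut at about 49% in these data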;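 also: 0% = DMSO plus EC80 beta-PEA response and 100% = DMSO alone without agonist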
Target sequence (Q96RJ0 whole entry, looked up): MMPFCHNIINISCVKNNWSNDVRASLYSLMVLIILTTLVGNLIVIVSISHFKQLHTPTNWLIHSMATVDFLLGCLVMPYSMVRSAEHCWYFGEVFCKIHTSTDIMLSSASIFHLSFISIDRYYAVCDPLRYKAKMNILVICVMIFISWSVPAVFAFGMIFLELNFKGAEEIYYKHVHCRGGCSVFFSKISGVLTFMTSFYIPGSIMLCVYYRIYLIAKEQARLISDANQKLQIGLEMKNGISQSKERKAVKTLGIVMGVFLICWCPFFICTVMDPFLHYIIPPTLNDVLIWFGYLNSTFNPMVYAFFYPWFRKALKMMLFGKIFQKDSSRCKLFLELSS
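Test system: CHO RD-HGA16 cells bearing hTAAR1 | Reagent: β-PEA, EC80 | Compound dosing: 3 µM, single point | Schedule: Dye loading 75 min at 37 °C, then 30 min room temperature | Signal: Calcium fluorescence with Fluo-8 | Evaluation: Percent inhibition of PEA-evoked calcium signal, max/basal emission ratio | Control set: DMSO-only wells and EC80 β-PEA-stimulated wells | Repeats: Singlicate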
TAAR1 ag = human TAAR1 agonism | CHO RD-HGA16 TAAR1, Fluo-8 calcium fluorescence; vehicle wells 0%, saturating PEA agonist 100% | AID 624467 | actives 0.99% (n = 360,000) | Q96RJ0 | activation, % at 3 µM;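 active = activation above the mean activation of all test compounds in the run plus 3 SD, cut at about 38% in these data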
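Test system: RD-HGA16 (CHO) cells co-expressing Gα16 and hTAAR1 | Doses: Single dose, 3 µM | Schedule: 17-24 h seeding, 75 min 37 °C dye, 30 min RT | Evaluation: % activation from peak over basal fluorescence ratio, DMSO-to-PEA scaled | Technique: Kinetic Fluo-8 calcium fluorescence | Benchmarks: Low control DMSO, high control PEA (EC100)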
GPR7 antagonist = blocks human GPR7 receptor signaling; P48145; GPR7-expressing cells, fluorescence antagonist assay; inhibition, % at 4.4 µM; actives 1.1% (n = 290,000); in the data active = inhibition above about 16%, passing the limit was not always enough;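 also: cells stimulated with the agonist NPW; 0% = agonist with vehicle and 100% = vehicle without agonist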
Target sequence (P48145 whole entry, looked up): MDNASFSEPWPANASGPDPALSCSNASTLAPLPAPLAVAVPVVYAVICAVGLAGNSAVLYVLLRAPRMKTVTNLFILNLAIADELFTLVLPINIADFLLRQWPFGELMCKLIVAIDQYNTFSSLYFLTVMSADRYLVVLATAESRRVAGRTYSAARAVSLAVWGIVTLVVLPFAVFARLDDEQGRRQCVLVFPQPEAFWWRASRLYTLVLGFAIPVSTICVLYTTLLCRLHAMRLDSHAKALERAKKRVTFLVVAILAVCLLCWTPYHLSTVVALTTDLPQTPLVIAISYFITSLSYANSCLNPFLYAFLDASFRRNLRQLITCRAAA
CHO parental Ca = counter-screen for OX1R antagonists: effect in parental CHO cells. inhibition, % at 5.6 µM. parental CHO-K1, ATP-induced calcium, Fluo-8 fluorescence. actives 0.63% (n = 330,000). AID 463079;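 active = inhibition above that plate's mean sample inhibition plus 3 SD, cut at about 26% in these data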;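 also: 0% = ATP-challenged DMSO wells and 100% = DMSO wells without ATP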
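material = parental CHO cells | also added = ATP as calcium-mobilizing challenge | dosing = single point at 5.6 µM | detection = intracellular calcium via Fluo-8 no-wash fluorescent dye | read-out = % inhibition | benchmarks = low control ATP plus DMSO, high control DMSO only | repeats = one well per compound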
TAAR1 nonsel count = nonselective antagonism, TAAR1 counter-screen. actives 77% (n = 2,400). shares compounds with TAAR1 antag. counterscreen cell line, calcium fluorescence, antagonist mode. AID 651780. inhibition, % at 3 µM; in the data active = inhibition above about 22%;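 also: CHO-Ga16 host cells stimulated with ATP at an EC80 level; 0% = agonist EC80 plus vehicle and 100% = vehicle without agonist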
TAAR1 antag conf = confirmation of human TAAR1 antagonists; shares compounds with TAAR1 antag; TAAR1-expressing cells, fluorescence antagonist read-out; inhibition, % at 3 µM; actives 40% (n = 2,400); in the data active = inhibition above about 49%;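 also: CHO-Ga16 host cells challenged with agonist PEA near its EC80; 0% = agonist at EC80 plus vehicle and 100% = vehicle with no agonist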
Ga16 nonsel ag = counter-screen for TAAR1 antagonists: nonselective Ga16 agonists. shares compounds with TAAR1 antag. Ga16-expressing cells, calcium fluorescence, agonist counterscreen. activation, % at 3 µM. actives 18% (n = 2,400); in the data active = activation above about 12%;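 also: 0% = vehicle wells and 100% = saturating stimulus response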
TAAR1 ag counter = counter-screen for human TAAR1 antagonists: TAAR1 agonists. shares compounds with TAAR1 antag. hTAAR1 cell line, fluorescence activation, agonist mode. activation, % at 3 µM. actives 2% (n = 2,400); in the data active = activation above about 37%;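 also: CHO cells stably expressing TAAR1 with calcium dye readout; 0% = DMSO vehicle and 100% = full agonist response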
* = called active by the depositor; / = not tested or not shown.

SMILES	OX1R antag-1	OX1R antag-2	TAAR1 antag	TAAR1 ag	GPR7 antagonist	CHO parental Ca	TAAR1 nonsel count	TAAR1 antag conf	Ga16 nonsel ag	TAAR1 ag counter
COc1ccc(-n2cc(-c3ccccc3)c3c(N4CCOCC4)ncnc32)cc1	19	-31	69*	5	-25	-2	24*	47	8	16
CC(=O)c1cccc(N(C(=O)c2ccccn2)C(C(=O)NC2CCCCC2)c2ccccc2)c1 (stereo not drawn)	21	-29	12	-1	-3	-23	/	/	/	/
COc1cc(-c2cc(NC(C)=O)c3ncc(-c4ccc(C(C)=O)cc4)n3c2)cc(OC)c1OC	/	/	48	10	/	/	/	/	/	/
CN(C)S(=O)(=O)n1cc(/C=C(\NC(=O)c2ccccc2Cl)C(=O)NCCN2CCOCC2)c2ccccc21	23	-25	73*	21	-9	-23	24*	44	11	12
COc1ccc(C(=O)NC(=S)NNC(=O)c2ccco2)cc1	7	-4	-8	7	-1	3	/	/	/	/
Cc1ccc(-c2nc3c(Cl)cc(C(F)(F)F)cn3c2Cc2ccccc2)cc1	/	/	-32	0	/	/	/	/	/	/
Cc1ccc(C(C)C)c(OCCCNCc2cccnc2)c1	28	-23	-10	15	-6	-29	/	/	/	/
COc1cc(COCC(O)CN2CCN(CCN3C(=O)c4cccc5cccc(c45)C3=O)CC2)cc(OC)c1OC (stereo not drawn)	22	-29	-9	-1	-6	-11	/	/	/	/
COC(=O)c1cc(CN2CCN(c3ccccc3)CC2)ccc1O	5	-23	0	0	-11	-9	/	/	/	/
CC(C)=CCc1cc(-c2oc3cc(O)cc(O)c3c(=O)c2O)ccc1O	10	10	6	0	/	17	/	/	/	/
Cc1ccc(N(Cc2cc3ccc(C)cc3[nH]c2=O)C(=O)c2ccco2)c(C)c1	1	-32	104*	0	-7	-23	12	-1	3	5
CCCOc1ncnc2c1[nH]c1ccc(OC)cc12	16	-11	12	7	6	-13	/	/	/	/
COc1ccc2cc(/C=C3\SC(=S)NC3=O)c(N3CCOCC3)nc2c1	74*	-15	53*	4	-9	-11	36*	42	5	0
COc1ccc2c(c1)c(CCN1C(=O)c3ccccc3C1=O)cn2C(=O)c1ccco1	-1	-20	57*	5	-17	-19	12	32	2	4
COCCCNC(=O)c1cc(-c2cccnc2)nc2ccccc12	-8	-8	10	2	-20	-7	/	/	/	/
Cc1ccccc1S(=O)(=O)Oc1ccc2ccc(O)cc2c1	13	4	66*	3	9	22	30*	45	5	7
COc1ccc(CN2CCN(c3ccc(F)cc3)CC2)c(OC)c1OC	6	-27	-13	18	-11	-1	/	/	/	/
CCOc1ccc2nc(SCC(=O)c3ccccc3)sc2c1	6	21	4	6	1	-13	/	/	/	/
COC(=O)[C@H](Cc1ccccc1)N1CC(N2CCCC2)CS1(=O)=O (stereo partly drawn)	/	/	-9	2	/	/	/	/	/	/
COc1ccc(NC(=O)CN2CCc3ccccc3C2)cc1	/	/	-3	4	/	/	/	/	/	/
NC(=O)c1nsc(C(=O)N(c2ccc(F)cc2)C(C(=O)NCC2CCCO2)c2ccc3ncccc3c2)c1N (stereo not drawn)	33	-14	49*	13	-9	-13	25*	33	6	6
C=C(C)COc1ccc(-c2[nH]ncc2-c2ccccc2)c(O)c1	1	13	60*	20	-16	-3	-1	9	1	12
COc1ccc(N(CC(=O)NCCSc2ccccn2)S(=O)(=O)c2ccccc2)c(OC)c1	46*	-6	50*	18	-12	-27	27*	44	8	7
COc1ccccc1CNC(=O)COC(=O)c1ccc(-n2cnnn2)cc1	3	0	-6	1	/	-26	/	/	/	/
CCN(CC)CCNc1ncnc2c1[nH]c1ccc(OC)cc12	15	-11	/	/	-8	-4	/	/	/	/
SMILES	OX1R antag-1	OX1R antag-2	TAAR1 antag	TAAR1 ag	GPR7 antagonist	CHO parental Ca	TAAR1 nonsel count	TAAR1 antag conf	Ga16 nonsel ag	TAAR1 ag counter
Cc1ccc(C(C)C)c(OCc2ccc(C(=O)N/N=C/c3cccc(O)c3O)cc2)c1	11	-7	77*	2	-6	-2	47*	80*	7	12
O=C(/C=C/c1ccccc1[N+](=O)[O-])N1CCN(c2ccc(F)cc2)CC1	20	-7	5	0	-6	-8	/	/	/	/
CCOc1ccc(C(C(=O)NCC2CCCO2)N(C(=O)c2snc(C(N)=O)c2N)c2cccc(F)c2)cc1 (stereo not drawn)	13	-8	56*	17	-1	-13	28*	50*	10	23
CCCCNC(=S)NNC(=O)c1cc(C2CC2)nc2ccccc12	/	/	-8	0	-8	/	/	/	/	/
COCC(=O)OCC(=O)Nc1cc([N+](=O)[O-])ccc1Cl	/	/	-4	4	-1	/	/	/	/	/
O=C(N/N=C/c1ccc2cccc(OCc3ccccc3)c2n1)c1ccc(Br)cc1	12	-14	62*	10	-15	-24	21	47	4	2
CC1CCCN(C(=O)c2ccc3c(=O)n4nc(Nc5ccccc5)sc4nc3c2)C1 (stereo not drawn)	/	/	9	2	/	/	/	/	/	/
COc1ccc(/C=N/NC(=O)c2cccc(NC(=O)c3ccc(Cl)cc3)c2)c(OC)c1	14	-14	57*	4	-4	-14	29*	48	5	4
Fc1ccc2cnc(-c3ccccc3)c(-c3cc(C(F)(F)F)cc(C(F)(F)F)c3)c2c1	15	-24	-21	3	/	-42	/	/	/	/
COc1ccccc1/C=C/C(=O)NC(=S)NCC1CCCO1 (stereo not drawn)	3	-7	74*	6	-12	-9	27*	52*	5	7
CC(=O)c1ccc(NC(=O)COC(=O)CCN2C(=O)c3cccc([N+](=O)[O-])c3C2=O)cc1	8	-30	-4	2	-2	-7	/	/	/	/
CCSc1nnc(-c2cccc(S(=O)(=O)N(CC)CC)c2)n1Cc1ccccc1	9	-17	60*	11	14	-10	31*	52*	8	6
Cc1ccc(S(=O)(=O)Nc2ccccc2C(=O)N2CCN(C)CC2)cc1	17	-10	-8	0	-4	-5	/	/	/	/
